# From ChEMBL document CHEMBL4014288, “Targeted Antibiotic Delivery: Selective Siderophore Conjugation with Daptomycin Confers Potent Activity against Multidrug Resistant Acinetobacter baumannii Both in Vitro and in Vivo” (J Med Chem, 2017)
# Active and inactive are the calls of the source. No cut-off for these calls is given here.
# Assays:
# [1] = tested on: Mus musculus; assay: Toxicity in ICR mouse at 250 mg/kg, iv after 21 to 22 days; assay type: organism-based; conditions: in vivo
# [2] = tested on: Staphylococcus aureus; assay: Antibacterial activity against Staphylococcus aureus SG511 after 18 hrs by broth microdilution method; assay type: functional; conditions: SG511, 18 h
# [3] = tested on: Acinetobacter baumannii; assay: Antibacterial activity against Acinetobacter baumannii ATCC 17961 infected in ICR mouse assessed as mouse survival rate at 10 mg/kg, iv administered at 30 mins and 24.5 hrs post infection measured 7 days post infection relative to vehicle-treated control; assay type: functional; conditions: ATCC 17961, iv
# Method in brief: (§1)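 Sepsis model in 6- to 8-week-old female ICR mice infected intraperitoneally with A. baumannii ATCC 17961. Treatment given intravenously at 30 min and again at 24.5 h after infection, at 25, 10 or 5 mg/kg. Saline vehicle group as control. Five mice per dose group and six in the vehicle group. Read-out was survival.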
# [4] = tested on: Acinetobacter baumannii; assay: Antibacterial activity against Acinetobacter baumannii ATCC 17961 infected in ICR mouse assessed as mouse survival rate at 25 mg/kg, iv administered at 30 mins and 24.5 hrs post infection measured 7 days post infection relative to vehicle-treated control; assay type: functional; conditions: ATCC 17961, iv; method in brief: as §1
# [5] = tested on: Acinetobacter baumannii; assay: Antibacterial activity against Acinetobacter baumannii ARC 3484 after 18 hrs by broth microdilution method; assay type: functional; conditions: ARC 3484, 18 h
# [6] = tested on: Acinetobacter baumannii; assay: Antibacterial activity against Acinetobacter baumannii ATCC 19606 after 18 hrs by broth microdilution method; assay type: functional; conditions: ATCC 19606, 18 h
# [7] = tested on: Escherichia coli; assay: Antibacterial activity against Escherichia coli DCO after 18 hrs by broth microdilution method; assay type: functional
# [8] = tested on: Acinetobacter baumannii; assay: Antibacterial activity against Acinetobacter baumannii ATCC BAA 1710 after 18 hrs by broth microdilution method; assay type: functional; conditions: ATCC BAA 1710, 18 h
# [9] = tested on: Acinetobacter baumannii; assay: Antibacterial activity against Acinetobacter baumannii ATCC 17961 after 18 hrs by broth microdilution method; assay type: functional; conditions: ATCC 17961, 18 h
# [10] = tested on: Acinetobacter baumannii; assay: Antibacterial activity against Acinetobacter baumannii ATCC BAA 1797 after 18 hrs by broth microdilution method; assay type: functional; conditions: ATCC BAA 1797, 18 h
# [11] = tested on: Pseudomonas aeruginosa; assay: Antibacterial activity against Pseudomonas aeruginosa PAO1 after 18 hrs by broth microdilution method; assay type: functional; conditions: PAO1, 18 h
# [12] = tested on: Acinetobacter baumannii; assay: Antibacterial activity against Acinetobacter baumannii ATCC 17961 infected in ICR mouse assessed as mouse survival rate at 5 mg/kg, iv administered at 30 mins and 24.5 hrs post infection measured 7 days post infection relative to vehicle-treated control; assay type: functional; conditions: ATCC 17961, iv; method in brief: as §1
# [13] = tested on: Acinetobacter baumannii; assay: Antibacterial activity against Acinetobacter baumannii ATCC BAA 1793 after 18 hrs by broth microdilution method; assay type: functional; conditions: ATCC BAA 1793, 18 h
# [14] = tested on: Acinetobacter baumannii; assay: Antibacterial activity against Acinetobacter baumannii ARC 5081 after 18 hrs by broth microdilution method; assay type: functional; conditions: ARC 5081, 18 h
# [15] = tested on: Acinetobacter baumannii; assay: Antibacterial activity against Acinetobacter baumannii ATCC BAA 1800 after 18 hrs by broth microdilution method; assay type: functional; conditions: ATCC BAA 1800, 18 h
# [16] = tested on: Acinetobacter baumannii; assay: Antibacterial activity against Acinetobacter baumannii ARC 5079 after 18 hrs by broth microdilution method; assay type: functional; conditions: ARC 5079, 18 h
# [17] = tested on: Burkholderia multivorans; assay: Antibacterial activity against Burkholderia multivorans AU0100 after 18 hrs by broth microdilution method; assay type: functional; conditions: AU0100, 18 h
# [18] = tested on: Acinetobacter baumannii; assay: Antibacterial activity against Acinetobacter baumannii ARC 3486 after 18 hrs by broth microdilution method; assay type: functional; conditions: ARC 3486, 18 h
# [19] = tested on: Staphylococcus aureus; assay: Antibacterial activity against Staphylococcus aureus ATCC 11632 after 18 hrs by broth microdilution method; assay type: functional; conditions: ATCC 11632, 18 h
# [20] = Binding affinity to ferric ion
# [21] = Binding affinity to ferric ion at 5 mg after 18 hrs by LC-MS analysis
# Method in brief: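 Ferric complex made by adding Fe(acac)3 (1.1 mg) in MeOH (1 mL) to conjugate (5.0 mg) in MeOH (1 mL). Analysed by LC on a C18 column (2.2 μm particles) at 40 °C, with a water/acetonitrile mobile phase. UV-vis diode-array detection over 190−400 nm, plus MS.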
# [22] = tested on: Acinetobacter baumannii; assay: Antibacterial activity against Acinetobacter baumannii ATCC 17961 infected in ICR mouse assessed as mouse survival rate at 50 mg/kg, iv administered at 30 mins and 24.5 hrs post infection measured 7 days post infection; assay type: functional, organism-based
# Method in brief: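 Female ICR mice, 6 to 8 weeks old, infected intraperitoneally with A. baumannii ATCC 17961 (sepsis model). Treatments were given intravenously at 30 min and 24.5 h after infection, with saline as vehicle. Survival was scored as the fraction of mice alive per group (3 to 6 mice per group).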
MIC [5] [µM],MIC [8] [µM],MIC [9] [µM],MIC [10] [µM],MIC [13] [µM],MIC [14] [µM],MIC [15] [µM],MIC [16] [µM],MIC [18] [µM],Structure (SMILES),MIC [2] [µM],MIC [6] [µM],MIC [7] [µM],MIC [11] [µM],MIC [17] [µM],MIC [19] [µM],further results
–,–,–,–,–,–,–,–,–,CCCCCCCCCC(=O)N[C@@H](Cc1c[nH]c2ccccc12)C(=O)N[C@H](CC(N)=O)C(=O)N[C@@H](CC(=O)O)C(=O)N[C@@H]1C(=O)NCC(=O)N[C@@H](CCCNC(=O)CCCC(=O)N(O)CCCCCNC(=O)CCC(=O)N(CCCCNC(=O)c2cccc(O)c2O)CCCNC(=O)c2cccc(O)c2O)C(=O)N[C@@H](CC(=O)O)C(=O)N[C@H](C)C(=O)N[C@@H](CC(=O)O)C(=O)NCC(=O)N[C@H](CO)C(=O)N[C@@H]([C@@H](C)CC(=O)O)C(=O)N[C@@H](CC(=O)c2ccccc2N)C(=O)O[C@@H]1C [listing 1 of 2 here],–,–,–,–,–,–,Activity [1]: Non-Toxic
> 50,> 50,> 50,> 50,> 50,> 50,> 50,> 50,> 50,CCCCCCCCCC(=O)N[C@@H](Cc1c[nH]c2ccccc12)C(=O)N[C@@H](CC(N)=O)C(=O)N[C@@H](CC(=O)O)C(=O)N[C@@H]1C(=O)NCC(=O)N[C@@H](CCCNC(=O)CCCC(=O)N(CCCCCNC(=O)CCC(=O)N(CCCCNC(=O)c2cccc(OCc3ccccc3)c2OCc2ccccc2)CCCNC(=O)c2cccc(OCc3ccccc3)c2OCc2ccccc2)OCc2ccccc2)C(=O)N[C@@H](CC(=O)O)C(=O)N[C@H](C)C(=O)N[C@@H](CC(=O)O)C(=O)NCC(=O)N[C@H](CO)C(=O)N[C@@H]([C@@H](C)CC(=O)O)C(=O)N[C@@H](CC(=O)c2ccccc2N)C(=O)O[C@@H]1C,–,> 50,–,–,–,–,Activity [20]: inactive
–,–,–,–,–,–,–,–,–,CCCCCCCCCC(=O)N[C@@H](Cc1c[nH]c2ccccc12)C(=O)N[C@@H](CC(N)=O)C(=O)N[C@@H](CC(=O)O)C(=O)N[C@@H]1C(=O)NCC(=O)N[C@@H](CCCNC(=O)CCCC(=O)N(O)CCCCCNC(=O)CCC(=O)N(CCCCNC(=O)c2cccc(O)c2O)CCCNC(=O)c2cccc(O)c2O)C(=O)N[C@@H](CC(=O)O)C(=O)N[C@H](C)C(=O)N[C@@H](CC(=O)O)C(=O)NCC(=O)N[C@H](CO)C(=O)N[C@@H]([C@@H](C)CC(=O)O)C(=O)N[C@@H](CC(=O)c2ccccc2N)C(=O)O[C@@H]1C,–,–,–,–,–,–,Activity [21]: Active
> 27,> 50,1.7,27,> 50,> 50,> 50,> 50,> 50,NCC[C@H](O)C(=O)N[C@@H]1C[C@H](N)[C@@H](O[C@H]2O[C@H](CN)[C@@H](O)[C@H](O)[C@H]2O)[C@H](O)[C@H]1O[C@H]1O[C@H](CO)[C@@H](O)[C@H](N)[C@H]1O [AMIKACIN],–,3.4,–,–,–,–,–
> 100,> 100,> 100,> 100,> 100,> 100,> 100,> 100,> 100,CCCCCCCCCC(=O)N[C@@H](Cc1c[nH]c2ccccc12)C(=O)N[C@@H](CC(N)=O)C(=O)N[C@@H](CC(=O)O)C(=O)N[C@@H]1C(=O)NCC(=O)N[C@@H](CCCN)C(=O)N[C@@H](CC(=O)O)C(=O)N[C@H](C)C(=O)N[C@@H](CC(=O)O)C(=O)NCC(=O)N[C@H](CO)C(=O)N[C@@H]([C@H](C)CC(=O)O)C(=O)N[C@@H](CC(=O)c2ccccc2N)C(=O)O[C@@H]1C [DAPTOMYCIN],0.05,–,> 100,> 100,> 100,0.4,Activity [22]: inactive

Structure (SMILES),MIC [5] [µM],MIC [8] [µM],MIC [9] [µM],MIC [10] [µM],MIC [13] [µM],MIC [14] [µM],MIC [15] [µM],MIC [16] [µM],MIC [18] [µM],MIC [2] [µM],MIC [6] [µM],MIC [7] [µM],MIC [11] [µM],MIC [17] [µM],MIC [19] [µM],further results
CCCCCCCCCC(=O)N[C@@H](Cc1c[nH]c2ccccc12)C(=O)N[C@H](CC(N)=O)C(=O)N[C@@H](CC(=O)O)C(=O)N[C@@H]1C(=O)NCC(=O)N[C@@H](CCCNC(=O)CCCC(=O)N(O)CCCCCNC(=O)CCC(=O)N(CCCCNC(=O)c2cccc(O)c2O)CCCNC(=O)c2cccc(O)c2O)C(=O)N[C@@H](CC(=O)O)C(=O)N[C@H](C)C(=O)N[C@@H](CC(=O)O)C(=O)NCC(=O)N[C@H](CO)C(=O)N[C@@H]([C@@H](C)CC(=O)O)C(=O)N[C@@H](CC(=O)c2ccccc2N)C(=O)O[C@@H]1C [listing 2 of 2 here],0.4,0.8,0.4,0.8,0.8,0.4,0.8,0.8,0.4,6,0.8,> 100,> 100,> 100,12.5,survival at 10 mg/kg [3]: 80%; survival at 25 mg/kg [4]: 80%; survival at 5 mg/kg [12]: 20%
O=C(O)c1cn(C2CC2)c2cc(N3CCNCC3)c(F)cc2c1=O [CIPROFLOXACIN],> 25,> 25,0.2,> 25,> 25,> 25,> 25,> 25,> 25,0.5,0.8,0.5,0.5,> 25,0.5,–
